According to article PMC5198968 (Cancer Science, 2016):
Values joined by “and” are separate entries in the source; they are usually repeats but may differ in a detail not shown here. Identical values can stand only once. “Also recorded” adds a separate entry of the source.

Tested on: Japanese patients with advanced hepatocellular carcinoma
Test: Adverse events
Type: in vivo, human
Summary of the method: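 Oral test compound given twice daily, continuously, in 28-day cycles until progression or unacceptable AEs. Group I had mild liver impairment (Child–Pugh 5–6) and group II moderate impairment (Child–Pugh 7 or raised AST/ALT). AEs were recorded over the observation period and graded by CTCAE v3.0. The treated set was every patient receiving at least one dose, and analyses were descriptive.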

[1] = Group I (mild liver impairment), 150 mg b.i.d., n = 4
[2] = Group I (mild liver impairment), 200 mg b.i.d., n = 12
[3] = Group I (mild liver impairment), all patients, n = 16
[4] = Group I (mild liver impairment), n = 16, all grades
[5] = Group I (mild liver impairment), n = 16, grade ≥3
[6] = Group II (moderate liver impairment), 100 mg b.i.d., n = 3
[7] = Group II (moderate liver impairment), 150 mg b.i.d., n = 4
[8] = Group II (moderate liver impairment), 200 mg b.i.d., n = 7
[9] = Group II (moderate liver impairment), all patients, n = 14
[10] = Group II (moderate liver impairment), n = 14, all grades
[11] = Group II (moderate liver impairment), n = 14, grade ≥3

## COC(=O)c1ccc2c(c1)NC(=O)/C2=C(\Nc1ccc(N(C)C(=O)CN2CCN(C)CC2)cc1)c1ccccc1 [nintedanib]
[1]
  AEs leading to nintedanib discontinuation: 0 (0.0) n (%)
  AEs leading to nintedanib dose reduction: 0 (0.0) n (%)
  Any AE: 4 (100.0) n (%)
  Investigator-defined drug-related AE: 3 (75.0) n (%)
  Other significant AEs (leading to dose reduction or permanent discontinuation of nintedanib): 0 (0.0) n (%)
  Serious AEs: 0 (0.0) n (%)
  Serious AEs: Fatal: 0 (0.0) n (%)
  Serious AEs: Immediately life-threatening: 0 (0.0) n (%)
  Serious AEs: Prolonged hospitalization: 0 (0.0) n (%)
  Serious AEs: Required hospitalization: 0 (0.0) n (%)
[2]
  AEs leading to nintedanib discontinuation: 0 (0.0) n (%)
  AEs leading to nintedanib dose reduction: 5 (41.7) n (%)
  Any AE: 12 (100.0) n (%)
  Investigator-defined drug-related AE: 11 (91.7) n (%)
  Other significant AEs (leading to dose reduction or permanent discontinuation of nintedanib): 5 (41.7) n (%)
  Serious AEs: 4 (33.3) n (%)
  Serious AEs: Fatal: 0 (0.0) n (%)
  Serious AEs: Immediately life-threatening: 0 (0.0) n (%)
  Serious AEs: Prolonged hospitalization: 0 (0.0) n (%)
  Serious AEs: Required hospitalization: 4 (33.3) n (%)
[3]
  AEs leading to nintedanib discontinuation: 0 (0.0) n (%)
  AEs leading to nintedanib dose reduction: 5 (31.3) n (%)
  Any AE: 16 (100.0) n (%)
  Investigator-defined drug-related AE: 14 (87.5) n (%)
  Other significant AEs (leading to dose reduction or permanent discontinuation of nintedanib): 5 (31.3) n (%)
  Serious AEs: 4 (25.0) n (%)
  Serious AEs: Fatal: 0 (0.0) n (%)
  Serious AEs: Immediately life-threatening: 0 (0.0) n (%)
  Serious AEs: Prolonged hospitalization: 0 (0.0) n (%)
  Serious AEs: Required hospitalization: 4 (25.0) n (%)
[4]
  Abdominal pain: 4 (25.0)
  Any AE: 16 (100)
  Ascites: 1 (6.3)
  Decreased appetite: 6 (37.5)
  Decreased platelet count: 2 (12.5)
  Diarrhea: 8 (50.0)
  Fatigue: 3 (18.8)
  Hyperuricemia: 1 (6.3)
  Hypoalbuminemia: 2 (12.5)
  Increased ALT: 1 (6.3)
  Increased AST: 4 (25.0)
  Increased blood bilirubin: 1 (6.3)
  Malaise: 4 (25.0)
  Malignant neoplasm progression: 1 (6.3)
  Nausea: 7 (43.8)
  Neutropenia: 2 (12.5)
  Pyrexia: 2 (12.5)
  Vomiting: 6 (37.5)
[5]
  Abdominal pain: 0 (0.0)
  Any AE: 7 (43.8)
  Ascites: 0 (0.0)
  Decreased appetite: 0 (0.0)
  Decreased platelet count: 2 (12.5)
  Diarrhea: 1 (6.3)
  Fatigue: 1 (6.3)
  Hyperuricemia: 0 (0.0)
  Hypoalbuminemia: 0 (0.0)
  Increased ALT: 0 (0.0)
  Increased AST: 0 (0.0)
  Increased blood bilirubin: 0 (0.0)
  Malaise: 0 (0.0)
  Malignant neoplasm progression: 0 (0.0)
  Nausea: 0 (0.0)
  Neutropenia: 0 (0.0)
  Pyrexia: 0 (0.0)
  Vomiting: 0 (0.0)
[6]
  AEs leading to nintedanib discontinuation: 0 (0.0) n (%)
  AEs leading to nintedanib dose reduction: 1 (33.3) n (%)
  Any AE: 3 (100.0) n (%)
  Investigator-defined drug-related AE: 3 (100.0) n (%)
  Other significant AEs (leading to dose reduction or permanent discontinuation of nintedanib): 1 (33.3) n (%)
  Serious AEs: 1 (33.3) n (%)
  Serious AEs: Fatal: 0 (0.0) n (%)
  Serious AEs: Immediately life-threatening: 0 (0.0) n (%)
  Serious AEs: Prolonged hospitalization: 0 (0.0) n (%)
  Serious AEs: Required hospitalization: 1 (33.3) n (%)
[7]
  AEs leading to nintedanib discontinuation: 0 (0.0) n (%)
  AEs leading to nintedanib dose reduction: 1 (25.0) n (%)
  Any AE: 4 (100.0) n (%)
  Investigator-defined drug-related AE: 4 (100.0) n (%)
  Other significant AEs (leading to dose reduction or permanent discontinuation of nintedanib): 1 (25.0) n (%)
  Serious AEs: 2 (50.0) n (%)
  Serious AEs: Fatal: 1 (25.0) n (%)
  Serious AEs: Immediately life-threatening: 0 (0.0) n (%)
  Serious AEs: Prolonged hospitalization: 0 (0.0) n (%)
  Serious AEs: Required hospitalization: 2 (50.0) n (%)
[8]
  AEs leading to nintedanib discontinuation: 0 (0.0) n (%)
  AEs leading to nintedanib dose reduction: 1 (14.3) n (%)
  Any AE: 7 (100.0) n (%)
  Investigator-defined drug-related AE: 5 (71.4) n (%)
  Other significant AEs (leading to dose reduction or permanent discontinuation of nintedanib): 1 (14.3) n (%)
  Serious AEs: 3 (42.9) n (%)
  Serious AEs: Fatal: 1 (14.3) n (%)
  Serious AEs: Immediately life-threatening: 1 (14.3) n (%)
  Serious AEs: Prolonged hospitalization: 1 (14.3) n (%)
  Serious AEs: Required hospitalization: 3 (42.9) n (%)
[9]
  AEs leading to nintedanib discontinuation: 0 (0.0) n (%)
  AEs leading to nintedanib dose reduction: 3 (21.4) n (%)
  Any AE: 14 (100.0) n (%)
  Investigator-defined drug-related AE: 12 (85.7) n (%)
  Other significant AEs (leading to dose reduction or permanent discontinuation of nintedanib): 3 (21.4) n (%)
  Serious AEs: 6 (42.9) n (%)
  Serious AEs: Fatal: 2 (14.3) n (%)
  Serious AEs: Immediately life-threatening: 1 (7.1) n (%)
  Serious AEs: Prolonged hospitalization: 1 (7.1) n (%)
  Serious AEs: Required hospitalization: 6 (42.9) n (%)
[10]
  Abdominal pain (upper abdominal pain for group II): 2 (14.3)
  Any AE: 14 (100)
  Ascites: 7 (50.0)
  Decreased appetite: 7 (50.0)
  Decreased platelet count: 1 (7.1)
  Diarrhea: 6 (42.9)
  Fatigue: 5 (35.7)
  Hyperuricemia: 3 (21.4)
  Hypoalbuminemia: 6 (42.9)
  Increased ALT: 4 (28.6)
  Increased AST: 5 (35.7)
  Increased blood bilirubin: 4 (28.6)
  Lymphopenia: 2 (14.3)
  Malaise: 3 (21.4)
  Malignant neoplasm progression: 4 (28.6)
  Nausea: 5 (35.7)
  Neutropenia: 3 (21.4)
  Pyrexia: 4 (28.6)
  Vomiting: 3 (21.4)
[11]
  Abdominal pain (upper abdominal pain for group II): 0 (0.0)
  Any AE: 11 (78.6)
  Ascites: 1 (7.1)
  Decreased appetite: 0 (0.0)
  Decreased platelet count: 0 (0.0)
  Diarrhea: 0 (0.0)
  Fatigue: 0 (0.0)
  Hyperuricemia: 2 (14.3)
  Hypoalbuminemia: 1 (7.1)
  Increased ALT: 2 (14.3)
  Increased AST: 3 (21.4)
  Increased blood bilirubin: 0 (0.0)
  Lymphopenia: 2 (14.3)
  Malaise: 0 (0.0)
  Malignant neoplasm progression: 2 (14.3)
  Nausea: 0 (0.0)
  Neutropenia: 2 (14.3)
  Pyrexia: 0 (0.0)
  Vomiting: 0 (0.0)
Both groups
  Discontinuation of nintedanib due to AEs: No patients discontinued nintedanib due to adverse events; also recorded: No patients discontinued nintedanib due to AEs
  Drug-related fatal AEs: No drug‐related fatal AEs were reported
  Hypertension at grade ≥3: not reported by any patients
Group I
  Ascites, any grade: 6.3%
  Bleeding, incidence: 12.5%
  Decreased appetite, any grade: 37.5%
  Diarrhea, any grade: 50.0%
  Fatigue, any grade: 18.8%
  Hand-foot skin reaction: one patient in group I
  Hypertension, incidence: 12.5%
  Hypoalbuminemia, any grade: 12.5%
  Increased AST, any grade: 25.0%
  Nausea, any grade: 43.8%
  Serious AEs considered drug-related by the investigator: grade 3 immune thrombocytopenic purpura and grade 3 hyponatremia
  Thromboembolic events at grade ≥3: no patients in group I
  Thromboembolic events, incidence: 0.0%
  Vomiting, any grade: 37.5%
Group I (five patients, all on 200 mg)
  Patients with dose reduction of nintedanib due to AEs: 31% and 31.3%
Group I (four patients)
  Patients with serious AEs (all requiring hospitalization): 25.0%
Group I (seven patients)
  Patients with adverse events at grade ≥3: 43.8%
Group II
  Ascites, any grade: 50.0%
  Bleeding at grade ≥3: no patients in group II
  Bleeding, incidence: 14.3%
  Decreased appetite, any grade: 50.0%
  Diarrhea, any grade: 42.9%
  Fatigue, any grade: 35.7%
  Hand-foot skin reaction: no patients in group II
  Hypertension, incidence: 21.4%
  Hypoalbuminemia, any grade: 42.9%
  Increased AST, any grade: 35.7%
  Nausea, any grade: 35.7%
  Serious AEs considered drug-related by the investigator: grade 2 gastroenteritis, grade 3 drug‐induced liver injury, and grade 2 pyrexia
  Thromboembolic events, incidence: 7.1%
  Vomiting, any grade: 21.4%
Group II (11 patients)
  Patients with adverse events at grade ≥3: 78.6%
Group II (one patient)
  Thromboembolic events at grade ≥3: 7.1%
Group II (six patients)
  Patients with serious AEs (all requiring hospitalization): 42.9%
Group II (three patients, one from each dose)
  Patients with dose reduction of nintedanib due to AEs: 21% and 21.4%
